The source made the active and inactive calls. No cut-off for these calls is given here.

The test system of assay [1] is Rattus norvegicus. Nature of the assay: Antihypertensive activity was determined in cannulated spontaneously hypertensive rats(SHR) and maximum decrease of mean arterial blood pressure (MABP) at 50 mg/kg oral dose. The class given is functional, Artery. In outline: (§1)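 Cannulated SHR given compound by gastric gavage in 0.5% methylcellulose (5 mL/kg), doses 0.1–50 mg/kg, 4–8 animals per dose, after 1-h equilibration. MABP recorded for 4 h; maximal % decrease reported with time to peak effect. Significance by two-way analysis of variance.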

Assay [2] relates to Rattus norvegicus. Nature of the assay: Antihypertensive activity was determined in cannulated spontaneously hypertensive rats(SHR) and heart rate response was reported to reduce by 10-25% after 4 hr at a peroral dose of 5 mg/kg. Format: functional, organism-based. Set-up: dose 5 mg/kg.
The subject of assay [3] is Rattus norvegicus. As to the kind of experiment: Antihypertensive activity was determined in cannulated spontaneously hypertensive rats(SHR) and heart rate response was reported to reduce by 10-25% after 4 hr at a peroral dose of 10 mg/kg. Set-up: dose 10 mg/kg. The class given is functional, organism-based.
In assay [4] the test system is Rattus norvegicus. Nature of the assay: Vasopressor responses to epinephrine as a measure of the alpha-1-adrenoceptor blocking activity at 50 mg/kg administered orally was reported to be antagonized. The class given is functional, organism-based. Details: dose 50 mg/kg.
In assay [5] the test system is Rattus norvegicus. As to the kind of experiment: Vasopressor responses to epinephrine as a measure of the alpha-1-adrenoceptor blocking activity at 10 mg/kg administered orally was reported to be reversed. Format: functional, organism-based. Details: dose 10 mg/kg.
Assay [6] relates to Rattus norvegicus. As to the kind of experiment: Antihypertensive activity was determined in cannulated spontaneously hypertensive rats(SHR) and heart rate response was reported to be reduce by 10-25% after 4 hr at a dose of 50 mg/kg. The class given is functional, organism-based. Set-up: dose 50 mg/kg.
The subject of assay [7] is Rattus norvegicus. Nature of the assay: Vasopressor responses to epinephrine as a measure of the alpha-1-adrenoceptor blocking activity at 1 mg/kg administered orally was reported to be reversed. The class given is functional, organism-based. Details: dose 1 mg/kg.
Assay [8] has as its system Rattus norvegicus. As to the kind of experiment: Antihypertensive activity was determined in cannulated spontaneously hypertensive rats(SHR) and maximum decrease of mean arterial blood pressure (MABP) at 10 mg/kg oral dose. Format: functional, Artery. The method, boiled down:
as §1

Assay [9] has as its system Rattus norvegicus. As to the kind of experiment: Antihypertensive activity was determined in cannulated spontaneously hypertensive rats(SHR) and maximum decrease of mean arterial blood pressure (MABP) at 1 mg/kg oral dose. Format: functional, Artery. The method, boiled down: as §1
Assay [10] relates to Rattus norvegicus. Nature of the assay: Vasopressor responses to epinephrine as a measure of the alpha-1-adrenoceptor blocking activity at 2.5 mg/kg administered orally was reported to be reversed. Format: functional, organism-based. Set-up: dose 2.5 mg/kg.
The test system of assay [11] is Rattus norvegicus. As to the kind of experiment: Antihypertensive activity was determined in cannulated spontaneously hypertensive rats(SHR) and marked bradycardia was reported at a dose of 10 mg/kg. Format: functional, organism-based. Set-up: dose 10 mg/kg.
Assay [12] has as its system Rattus norvegicus. Nature of the assay: Antihypertensive activity was determined in cannulated spontaneously hypertensive rats(SHR) and maximum decrease of mean arterial blood pressure (MABP) at 2.5 mg/kg oral dose. Format: functional, Artery. The method, boiled down: as §1
Assay [13] deals with Rattus norvegicus. Nature of the assay: Vasopressor responses to epinephrine as a measure of the alpha-1-adrenoceptor blocking activity at 25 mg/kg administered orally was reported to be slightly. Format: functional, organism-based. Set-up: dose 25 mg/kg.
Assay [14] concerns Rattus norvegicus. As to the kind of experiment: Antihypertensive activity was determined in cannulated spontaneously hypertensive rats(SHR) and activity rating was given with respect to MABP values at 25 mg/kg oral dose;MABP reduced by 15-25% and an appreciable antihypertensive at 2.5-5 mg/kg. Format: functional, organism-based. Details: dose 25 mg/kg.
Assay [15] concerns Rattus norvegicus. Nature of the assay: Antihypertensive activity was determined in cannulated spontaneously hypertensive rats(SHR) and maximum decrease of mean arterial blood pressure (MABP) at 25 mg/kg oral dose. Format: functional, Artery. The method, boiled down: as §1
Assay [16] concerns Rattus norvegicus. Nature of the assay: Vasopressor responses to epinephrine as a measure of the alpha-1-adrenoceptor blocking activity at 10 mg/kg administered orally was reported to be potentiated. Format: functional, organism-based. Set-up: dose 10 mg/kg.
For assay [17], the system named is Rattus norvegicus. As to the kind of experiment: Antihypertensive activity was determined in cannulated spontaneously hypertensive rats(SHR) and heart rate response was reported to reduce by 10-25% after 4 hr at a peroral dose of 25 mg/kg. Format: functional, organism-based. Details: dose 25 mg/kg.
In assay [18] the test system is Rattus norvegicus. As to the kind of experiment: Antihypertensive activity was determined in cannulated spontaneously hypertensive rats(SHR) and activity rating was given with respect to MABP values at 10 mg/kg oral dose;a decrease of MABP by >40% at 10 mg/kg and by 10-207. The class given is functional, organism-based. In outline:
(§2)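 Cannulated SHR dosed orally (gavage) in 0.5% methylcellulose, 5 mL/kg; 4–8 rats per dose. MABP monitored 4 h, maximal change taken. Rating scale: 0 = no significant activity at 50 mg/kg, stepping up to 6 = MABP fall >40% at 10 mg/kg and 10–20% at 0.25–1 mg/kg, based on % MABP decreases at set doses.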

Assay [19] concerns Rattus norvegicus. As to the kind of experiment: Antihypertensive activity was determined in cannulated spontaneously hypertensive rats(SHR) and maximum decrease of mean arterial blood pressure (MABP) at 0.5 mg/kg oral dose. Format: functional, Artery. In outline: as §1
Assay [20] concerns Rattus norvegicus. Nature of the assay: Antihypertensive activity was determined in cannulated spontaneously hypertensive rats(SHR) and marked bradycardia was reported at a dose of 50 mg/kg. The class given is functional, organism-based. Details: dose 50 mg/kg.
The subject of assay [21] is Rattus norvegicus. As to the kind of experiment: Vasopressor responses to epinephrine as a measure of the alpha-1-adrenoceptor blocking activity at 25 mg/kg administered orally was reported to have no change. The class given is functional, organism-based. Set-up: dose 25 mg/kg.
Assay [22] relates to Rattus norvegicus. Nature of the assay: Vasopressor responses to epinephrine as a measure of the alpha-1-adrenoceptor blocking activity at 10 mg/kg administered orally was reported to have no change. The class given is functional, organism-based. Details: dose 10 mg/kg.
The subject of assay [23] is Rattus norvegicus. As to the kind of experiment: Vasopressor responses to epinephrine as a measure of the alpha-1-adrenoceptor blocking activity at 25 mg/kg administered orally was reported to be antagonized. Format: functional, organism-based. Set-up: dose 25 mg/kg. Particulars: filed as antagonist.
In assay [24] the test system is Rattus norvegicus. Nature of the assay: Antihypertensive activity was determined in cannulated spontaneously hypertensive rats(SHR) and activity rating was given with respect to MABP values at 25 mg/kg oral dose;lowering MABP by 20-30% at 5 mg/kg and by 10-20% at 1-2.5 mg/kg. The class given is functional, organism-based. In outline: as §2
For assay [25], the system named is Rattus norvegicus. As to the kind of experiment: Vasopressor responses to epinephrine as a measure of the alpha-1-adrenoceptor blocking activity at 5 mg/kg administered orally was reported to be antagonized. Format: functional, organism-based. Details: dose 5 mg/kg. As to conditions: filed as antagonist.
The subject of assay [26] is Rattus norvegicus. Nature of the assay: Vasopressor responses to epinephrine as a measure of the alpha-1-adrenoceptor blocking activity at 2.5 mg/kg administered orally was reported to be antagonized. The class given is functional, organism-based. Details: dose 2.5 mg/kg. As to conditions: filed as antagonist.
The subject of assay [27] is Rattus norvegicus. As to the kind of experiment: Antihypertensive activity was determined in cannulated spontaneously hypertensive rats(SHR) and marked bradycardia was reported at a dose of 25 mg/kg. Format: functional, organism-based. Set-up: dose 25 mg/kg.
Assay [28] relates to Rattus norvegicus. Nature of the assay: Antihypertensive activity was determined in cannulated spontaneously hypertensive rats(SHR) and maximum decrease of mean arterial blood pressure (MABP) at 5 mg/kg oral dose. Format: functional, Artery. In outline: as §1

Turning to `CCN1CCN(C(C)C)C2CCn3c(c(C)c4cc(Br)ccc43)C21.Cl.Cl` (centres undefined), in the assay on Rattus norvegicus [1], the Decrease in MABP was 20%.

For the compound `Cc1c2n(c3ccccc13)CCC1C2N(C)CCN1C` (centres undefined), the HR entry in the assay with Rattus norvegicus [2] is on record as “Heart rate response was reported to reduce by 10-25% after 4 hr at a peroral dose of 10 mg/kg”; in the assay on Rattus norvegicus [3], “Heart rate response was reported to reduce by 10-25% after 4 hr at a peroral dose of 10 mg/kg”; in the assay on Rattus norvegicus [6] it was “Heart rate response was reported to be reduce by 10-25% after 4 hr at a dose of 50 mg/kg”. The Activity result with Rattus norvegicus [4] is on record as “Vasopressor response antagonized”; in the assay on Rattus norvegicus [5], “Vasopressor response reversed”.

As to `CCCCN1CCN(CC)C2CCn3c(c(C)c4ccccc43)C21.Cl.Cl` (centres undefined), the Activity result with Rattus norvegicus [7] and with Rattus norvegicus [5] was “Vasopressor response reversed” throughout. The “Decrease in MABP” value in the assay on Rattus norvegicus [8] turned out to be 36%; with Rattus norvegicus [9], 16%. Further, the HR entry in the assay on Rattus norvegicus [3] is recorded as “Heart rate response was reported to reduce by 10-25% after 4 hr at a peroral dose of 10 mg/kg”.

Turning to `Br.CCCN1CCN(C(C)C)C2CCn3c(c(C)c4ccccc43)C21` (centres undefined), the Activity result in the assay on Rattus norvegicus [7], in the assay with Rattus norvegicus [10] and with Rattus norvegicus [5] was “Vasopressor response reversed” throughout. For the same compound, the results for the “Decrease in MABP” value with Rattus norvegicus [8], with Rattus norvegicus [9] and with Rattus norvegicus [12] were 40%, 19% and 25%, respectively. Besides, the HR entry in the assay on Rattus norvegicus [11] is listed as “Heart rate response was reported to reduce by 10-25% after 4 hr at a peroral dose of 1.0 mg/kg”.

Take `Cc1c2n(c3ccccc13)CCC1NCCNC21` (centres undefined): the “Decrease in MABP” value worked out at 19% with Rattus norvegicus [8] and 27% with Rattus norvegicus [15]. Also, the Activity entry in the assay with Rattus norvegicus [13] and with Rattus norvegicus [16] was “Vasopressor response potentiated” throughout. Besides, the Activity rating result in the assay with Rattus norvegicus [14] was “MABP reduced by 15-25% and an appreciable antihypertensive at 2.5-5 mg/kg”. Also, in the assay on Rattus norvegicus [17], the HR result is recorded as “Heart rate response was reported to reduce by 10-25% after 4 hr at a peroral dose of 25 mg/kg”.

For `COc1cc2nc(N3CCN(C(=O)c4ccco4)CC3)nc(N)c2cc1OC` [PRAZOSIN], the “Decrease in MABP” value in the assay on Rattus norvegicus [8] is reported as 49%; in the assay on Rattus norvegicus [9] it was 46%; in the assay on Rattus norvegicus [19] it was 35%. Moreover, the Activity rating entry in the assay on Rattus norvegicus [18] was “Active”.

On to `Br.Br.CCN1CCNC2c3c(C)c4ccccc4n3CCC21` (centres undefined), for which the results for the “Decrease in MABP” value in the assay on Rattus norvegicus [8], in the assay on Rattus norvegicus [1] and in the assay on Rattus norvegicus [15] were 23%, 31% and 26%, respectively. Besides, in the assay on Rattus norvegicus [20], the HR entry is recorded as “Heart rate response was reported to reduce by 10-25% after 4 hr at a peroral dose of 25 mg/kg”. The result in the assay on Rattus norvegicus [21] and in the assay with Rattus norvegicus [22] was inactive. Also, the Activity result in the assay with Rattus norvegicus [4] is reported as “Vasopressor response antagonized”.

Consider `O=C(NC1CCN(CCc2c[nH]c3ccccc23)CC1)c1ccccc1` [INDORAMIN], for which the Activity result in the assay on Rattus norvegicus [23], in the assay with Rattus norvegicus [25] and in the assay on Rattus norvegicus [26] was “Antagonist” each time. In addition, the Activity rating result in the assay with Rattus norvegicus [24] was “Active”. The HR result in the assay on Rattus norvegicus [2] and in the assay with Rattus norvegicus [27] was “Active” each time. For the same compound, the “Decrease in MABP” value in the assay on Rattus norvegicus [15] is reported as 40%; in the assay with Rattus norvegicus [12], 12%; in the assay on Rattus norvegicus [28] it was 29%.

(Values after ChEMBL document CHEMBL1123678, “Octahydropyrazino[2',3':3,4]pyrido[1,2-a]indoles. A new class of potent antihypertensive agents” (1987).)
